From ChEMBL document CHEMBL1144844, “Synthesis and characterization of 5,6,7,8-tetrahydroquinoline C5a receptor antagonists” (Bioorg Med Chem Lett, 2008)
pIC50, pKi: −log10 of the molar value.

Key:
[1] = biological target: T1, C5a anaphylatoxin chemotactic receptor 1 (Homo sapiens, UniProt P21730); experiment: Antagonist activity at human C5a receptor in U937 cells assessed as inhibition of anaphylatoxin-induced intracellular calcium mobilization; format: functional, cell-based, U-937
T1 sequence (P21730 whole entry): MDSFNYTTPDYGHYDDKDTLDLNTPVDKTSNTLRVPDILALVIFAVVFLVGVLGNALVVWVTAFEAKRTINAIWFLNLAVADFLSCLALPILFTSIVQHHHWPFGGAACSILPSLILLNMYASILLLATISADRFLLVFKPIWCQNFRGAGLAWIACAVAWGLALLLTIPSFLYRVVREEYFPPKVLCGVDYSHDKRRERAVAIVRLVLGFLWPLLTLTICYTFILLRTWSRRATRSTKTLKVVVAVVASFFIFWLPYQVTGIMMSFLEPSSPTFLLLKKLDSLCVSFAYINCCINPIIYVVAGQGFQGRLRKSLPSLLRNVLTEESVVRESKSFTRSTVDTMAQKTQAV

[2] = biological target: T1, C5a anaphylatoxin chemotactic receptor 1; experiment: Displacement of [125I]C5a from human C5a receptor in U937 cells; format: cell-based, U-937
[3] = Oral bioavailability in rat at 10 mg/kg; format: ADME, organism-based; conditions: in vivo
How it was run: (§1)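 Rat pharmacokinetics with single doses: oral at 10 mg/kg and intravenous at 2 mg/kg, n = 4. Cmax and half-life were taken from the oral arm, and bioavailability from comparison of the oral and intravenous exposures.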

[4] = Metabolic stability in human liver microsomes after 10 mins; format: ADME, Microsome; conditions: read-out: Stability
[5] = Cmax in rat at 10 mg/kg, po; format: ADME, organism-based; parameters: dose 10 mg/kg, route oral; conditions: in vivo; how it was run: as §1
[6] = Metabolic stability in human liver microsomes; format: ADME, Microsome
[7] = Clearance in rat at 2 mg/kg, iv; conditions: in vivo
[8] = Half life in rat at 10 mg/kg, po; format: ADME, organism-based; parameters: dose 10 mg/kg, route oral; conditions: in vivo; how it was run: as §1

SMILES	pIC50 [1]	further results
CCc1cccc(CC)c1-c1cc(OC)c2c(n1)CCCC2N[C@@H]1CCCc2ccccc21 (stereo in doubt; 41)	5.09	
CCc1cccc(CC)c1-c1cc(OC)c2c(n1)CCCC2N1CCc2c(cccc2C(F)(F)F)C1 (stereo unspecified)	< 5.00	
CCc1cccc(CC)c1-c1ccc2c(n1)CCCC2N(CC)c1cccc2ccccc12 (stereo unspecified)	< 5.00	
CCc1cccc(CC)c1-c1cc(OC)c2c(n1)CCCC2N(C)c1cccc2c(OC)cccc12 (stereo unspecified)	< 5.00	
CCN(c1cccc2ccccc12)C1CCCc2nc(-c3ccccc3C(C)C)cc(OC)c21 (stereo unspecified)	5.77	
CCc1cccc(CC)c1-c1cc(OC)c2c(n1)CCCC2N1CCc2ccccc2C1 (stereo unspecified)	5.96	
CCc1cccc(CC)c1-c1cc(OC)c2c(n1)CCCC2N[C@H]1CCCc2ccccc21 (stereo in doubt; 38)	6.09	
CCc1cccc(CC)c1-c1cc(CC)c2c(n1)CCCC2N(C)Cc1cccc2ccccc12 (stereo unspecified)	< 5.00	
CCc1ccccc1-c1cc(OC)c2c(n1)CCCC2N(CC)c1cccc2ccccc12 (stereo unspecified)	6.19	
CCc1cccc(CC)c1-c1cc(OC)c2c(n1)CCCC2Nc1cccc2ccccc12 (stereo unspecified)	< 5.00	
CCc1cccc(CC)c1-c1cc(OC)c2c(n1)CCCC2N[C@@H]1CCCc2ccccc21 (stereo in doubt; 40)	5.72	
CCN(c1cccc2ccccc12)C1CCCc2nc(Cl)cc(OC)c21 (stereo unspecified)	< 5.00	
CCc1cccc(CC)c1-c1cc(OC)c2c(n1)CCCC2N(CC)c1cccc2c1CCCC2 (stereo unspecified)	6.66	
CCc1cccc(CC)c1-c1cc(OC)c2c(n1)CCCC2N(CCO)c1cccc2ccccc12 (stereo unspecified)	6.72	pKi [2]: 6.74
CCNC1CCCc2nc(-c3c(CC)cccc3CC)cc(OC)c21 (stereo unspecified)	< 5.00	
CCc1cccc(CC)c1-c1cc(Cl)c2c(n1)CCCC2N(CC)c1cccc2ccccc12 (stereo unspecified)	5.70	
CCN(c1cccc2ccccc12)C1CCCc2nc(-c3ccccc3)cc(OC)c21 (stereo unspecified)	< 5.00	

SMILES	pIC50 [1]	further results
CCc1cccc(CC)c1-c1cc(OC)c2c(n1)CCCC2N[C@H]1CCCc2ccccc21 (stereo in doubt; 39)	5.26	
CCc1cccc(CC)c1-c1cc(CC)c2c(n1)CCCC2N(CC)Cc1ccccc1 (stereo unspecified)	< 5.00	
CCN(c1cccc2ccccc12)C1CCCc2nc(-c3ccsc3)cc(OC)c21 (stereo unspecified)	< 5.00	
CCc1cccc(CC)c1-c1cc(OC)c2c(n1)CCCC2N(C)c1cccc2ccccc12 (stereo unspecified)	6.77	
CCN(c1cccc2ccccc12)C1CCCc2nc(-c3cccnc3)cc(OC)c21 (stereo unspecified)	< 5.00	
CCc1cccc(CC)c1-c1cc(OC)c2c(n1)CCCC2N1CCc2ccc(OC)cc2C1 (stereo unspecified)	< 5.00	
CCN(c1cccc2ccccc12)C1CCCc2nc(-c3c(C)cccc3C)cc(OC)c21 (stereo unspecified)	6.89	
CCN(c1cccc2ccccc12)C1CCCc2nc(-c3ccc4c(c3)OCO4)cc(OC)c21 (stereo unspecified)	< 5.00	
CCN(c1cccc2ccccc12)C1CCCc2nc(-c3ccccc3-c3ccccc3)cc(OC)c21 (stereo unspecified)	< 5.00	
CCc1cccc(CC)c1-c1cc(OC)c2c(n1)CCCC2N(C)c1ccc2ccccc2c1 (stereo unspecified)	< 5.00	
CCc1cccc(CC)c1-c1cc(OC)c2c(n1)CCCC2N(C)c1cccc2cc(OC)ccc12 (stereo unspecified)	6.74	
CCN(c1cccc2ccccc12)C1CCCc2nc(-c3c(OC)cccc3OC)cc(OC)c21 (stereo unspecified)	5.74	pKi [2]: 5.92
CCc1cccc(CC)c1-c1cc(OC)c2c(n1)CCCC2N1CCc2ccc(C(F)(F)F)cc2C1 (stereo unspecified)	< 5.00	
CCc1cccc(CC)c1-c1cc(OC)c2c(n1)CCCC2N1CCc2cccc(C(F)(F)F)c2C1 (stereo unspecified)	6.57	
CCc1cccc(CC)c1-c1cc(OC)c2c(n1)CCCC2N(CC)c1cccc2ccccc12 (stereo in doubt; 27)		bioavailability [3]: 59%; remaining at 10 min [4]: 88%; Cmax [5]: 1300 nM; half-life [6]: 0.9 h; clearance [7]: 31 mL/min/kg; half-life [8]: 1.8 h
CCc1cccc(CC)c1-c1cc(OC)c2c(n1)CCCC2N1CCc2cc(OC)c(OC)cc2C1 (stereo unspecified)	< 5.00	
CCc1cccc(CC)c1-c1cc(OC)c2c(n1)CCCC2N(C)c1c(C)ccc2ccccc12 (stereo unspecified)	5.82	
